Data on one compound can be found in ChEMBL document CHEMBL1765057, “Pyrazolo[4,3-d]pyrimidine bioisostere of roscovitine: evaluation of a novel selective inhibitor of cyclin-dependent kinases with antiproliferative activity” (J Med Chem, 2011).

Activity calls are given as the source filed them. The calls are words filed in the database; no cut-off is given here.

For orientation: IC50 means the concentration at which inhibition is half-maximal.

Common to all, as to type: functional, cell-based
One assay relates to CCRF-CEM. Kind of assay: Cytotoxicity against human CEM cells after 72 hrs by fluoroskan ascent microplate reader analysis. A digest of the protocol:
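Cells were grown in DMEM with 10% FCS and 4 mM glutamine at 37 °C under CO2, then plated at densities suited to each line. Compounds were added as 3-fold dilutions in triplicate for 72 h.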

Assay [1] has as its system RPMI-8226. The assay can be described thus: Induction of apoptosis in human RPMI8226 cells assessed as induction of caspase3 activation at 20 uM after 24 hrs by immunoblot analysis. (In general: In western blotting, separated proteins are transferred to a membrane and probed.)
Assay [2] concerns RPMI-8226. Kind of assay: Cell cycle arrest in human RPMI8226 cells assessed as reduction of actively replicating DNA level at 80 uM after 24 hrs using propidium iodide and BrdU staining by flow cytometry. A digest of the protocol:
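Asynchronously growing RPMI-8226 multiple myeloma cells were exposed for 24 h. Cells were double-stained with propidium iodide and BrdU and analysed by flow cytometry for G1, S, G2/M and BrdU-positive fractions. The subG1 population was taken as indicative of apoptosis.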
On the technique in general: Uptake of a labelled nucleoside into DNA is a usual measure of proliferation.

Another assay deals with MCF7. The assay can be described thus: Induction of apoptosis in human MCF7 cells at 10 uM after 24 hrs.

With `CC[C@H](CO)Nc1nc(NCc2ccccc2)c2[nH]nc(C(C)C)c2n1`, in the assay on CCRF-CEM, half-maximal inhibition (IC50) required 3.8 µM. Further, the outcome in the assay on RPMI-8226 [1], in the assay on RPMI-8226 [2] and with MCF7 was Active.
